In the library only some 1.5% were active in any assay of this set; here they are far more common.
APJ antagonist: APJ receptor antagonism | actives 0.32% (n = 330,000) | CHO-K1 APJ beta-arrestin complementation, luminescence | inhibition, % at 20 µM | AID 2521 | P35414;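 active = inhibition above about 40% at 20 µM, limit read from the data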;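 also: cells challenged with 10 nM apelin-13 agonist together with compound; plate controls were apelin-13 plus DMSO wells for no effect and DMSO wells lacking apelin-13 for full effect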
APJ agonist: APJ receptor agonism | actives 0.11% (n = 330,000) | P35414 | activation, % at 20 µM | CHO-K1 APJ PathHunter beta-arrestin, luminescence; 0% DMSO wells, 100% apelin;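 active = activation more than six SD over the plate average, tested at 20 µM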;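 also: 0% = DMSO alone and 100% = apelin-13 at 10 nM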
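Assay system: CHO-K1 APJ beta-arrestin complementation cell line / Compound: single test compound dose, 20 µM final, 1% DMSO / Times: overnight seeding, 90 min compound at 25 °C, 1 h detection / Technique: beta-gal luminescence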
EBI2 antag: blocks human EBI2 receptor beta-arrestin signaling; EBI2 beta-arrestin recruitment, luminescence, 7a,25-OHC stimulated; actives 0.81% (n = 360,000); P32249; inhibition, % at 5 µM; in the data active = inhibition above about 38%;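 also: enzyme fragment complementation signal reports receptor beta-arrestin coupling in cells; 0% = agonist plus DMSO wells and 100% = wells without agonist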
CCR6 antag: CCR6 (human) receptor antagonism; P51684; CHO-K1 CCR6 PathHunter beta-arrestin, luminescence, CCL20-stimulated; inhibition, % at 20 µM; actives 0.49% (n = 340,000); AID 493098;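 active = compounds whose inhibition of the agonist-driven luminescence signal at 20 µM reaches about 50%, limit read from the data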;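 also: cells stimulated with CCL20 at 14 nM final; plate controls were DMSO with CCL20 for no effect and DMSO without agonist for full effect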
Target sequence (P51684 whole entry, looked up): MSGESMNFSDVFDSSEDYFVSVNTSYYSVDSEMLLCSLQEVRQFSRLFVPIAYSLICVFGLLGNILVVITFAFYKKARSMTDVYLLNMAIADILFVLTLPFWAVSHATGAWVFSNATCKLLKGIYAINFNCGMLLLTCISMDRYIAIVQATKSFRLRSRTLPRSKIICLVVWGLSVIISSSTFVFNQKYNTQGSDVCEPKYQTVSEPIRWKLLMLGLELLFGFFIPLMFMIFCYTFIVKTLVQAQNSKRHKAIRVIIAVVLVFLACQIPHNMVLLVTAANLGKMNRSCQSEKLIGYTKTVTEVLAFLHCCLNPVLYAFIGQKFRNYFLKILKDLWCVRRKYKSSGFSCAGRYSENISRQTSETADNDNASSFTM
CXCR6 inh: inhibitors of human CXCR6 receptor; O00574; CHO-K1 PathHunter CXCR6 beta-arrestin, luminescence; inhibition, % at 20 µM; actives 0.36% (n = 360,000); AID 602244; in the data active = inhibition above about 34%, passing the limit was not always enough;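 also: antagonist mode with CXCL16 agonist at 10 nM final; 0% = 10 nM CXCL16 with DMSO and 100% = unstimulated wells without agonist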
EBI2 antag conf: EBI2 (human) antagonism, single concentration confirmation; shares compounds with EBI2 antag; actives 29% (n = 2,400); AID 651997; EBI2 beta-arrestin luminescence, 7a,25-OHC antagonism; inhibition, % at 5 µM;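 active = inhibition of at least 50%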
EBI2 ag: activates EBI2, counter-screen for EBI2 antagonists; activation, % at 5 µM; shares compounds with EBI2 antag; 2,400 tested, under 10 active; EBI2-expressing cells, agonist mode, luminescence, 60 min; 0% vehicle, 100% 7α,25-dihydroxycholesterol control;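 active = activation of at least 50%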
bGal counter: counter-screen for EBI2 antagonists: E. coli beta-galactosidase inhibition; shares compounds with EBI2 antag; actives 1% (n = 2,400); inhibition, % at 5 µM; purified beta-galactosidase, luminescent Galacton Star, 15 min; AID 652176;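 active = replicate-average signal at least 3 plate SD below neutral wells, shown as high inhibition, flagging enzyme-inhibiting false positives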;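 also: 0% = DMSO wells with enzyme and 100% = wells lacking enzyme; higher means stronger loss of beta-gal luminescence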
Starred values were filed as active, the others as inactive; / = no result shown.

SMILES	APJ antagonist	APJ agonist	EBI2 antag	CCR6 antag	CXCR6 inh	EBI2 antag conf	EBI2 ag	bGal counter
CN(/C=C/C(=O)C(F)(F)F)Cc1ccccc1	-16	0	39*	-16	0	6	0	11
CCN(CC)c1ccc(/C=N/NC(=O)Nc2ccccc2)cc1	9	-5	40*	0	-5	52*	0	-10
O=c1ccn([C@@H]2O[C@H](CNCc3ccccc3OCc3ccc(Cl)cc3Cl)[C@@H](O)[C@H]2O)c(=O)[nH]1	/	/	2	/	8	/	/	/
CC(=O)ONC(=Nc1ccccc1)c1nonc1N	-12	-1	-12	5	0	/	/	/
CCCNC(=O)c1cc(C2CCCN(C(=O)C3CCCCC3)C2)on1 (stereo unspecified)	/	/	-1	/	1	/	/	/
O=C(CCc1nc2ccccc2c(=O)[nH]1)OCc1ccc(Cl)cc1Cl	2	2	-6	-3	-7	/	/	/
COc1ccc(-c2cc(C(=O)OCc3ccccn3)c3ccccc3n2)cc1	9	-1	15	22	-4	/	/	/
CSc1ccc(/C=C/C(=O)c2ccc(NC(=O)C(C)C)cc2)cc1	-3	-1	75*	7	13	66*	-1	-6
O=C(COc1ccccc1)N1CCN(c2ccccc2)CC1	12	-2	30	11	3	/	/	/
COc1ccc(C(=O)N2CCN(c3ccc([N+](=O)[O-])c(-n4nc(C)cc4C)c3)CC2)cc1	0	-1	59*	18	6	24	-1	-6
Cc1ccc(C)c(S(=O)(=O)N2CCN(C(=O)c3ccc4ccccc4n3)CC2)c1	-9	-4	50*	11	2	41	1	4
O=C(CSCc1c(F)cccc1Cl)NCc1cccnc1	-5	2	4	11	2	/	/	/
CC(=O)c1ccc(S(=O)(=O)N2CCN(CCOc3ccc(Br)cc3)CC2)cc1	5	-1	90*	10	-7	58*	2	5
CC1CCCCN1C(=O)c1ccc(C(=O)Nc2ccc(F)cc2)cc1 (stereo unspecified)	7	9	52*	9	-3	22	-1	-12
COc1ccc(-c2nc3c(c(=O)[nH]c(=O)n3Cc3ccccc3)n2Cc2ccccc2)cc1	-2	-4	45*	8	3	10	2	-7
CCOC(=O)CN1CCC(c2cc(-c3ccc(Cl)cc3)n[nH]2)CC1	10	0	40*	10	4	37	-2	-5
O=C(c1ccc(Cl)cc1)N1CCN(c2ccc(F)cc2)CC1	-1	3	51*	-4	7	41	0	3
Cc1cccc(C)c1N1C(=O)CCC(C)(C)C1=O	15	-5	2	5	-1	/	/	/
Cc1ccc2cccc(N=Cc3c(C)[nH]n(-c4ccccc4)c3=O)c2n1	/	/	78*	89*	69*	67*	-1	11
COC(=O)c1ccc(Cn2cnc3c(sc4nc(N5CCOCC5)c5c(c43)CCCC5)c2=O)o1	-23	20	20	16	13	/	/	/
ON=C1CCN(c2ncc(C(F)(F)F)cc2Cl)CC1	-12	-3	-6	-4	-1	/	/	/
CC(C)(C)CC(C)(C)N=C1Nc2ccccc2NC12C[C@H]1CCC(=O)N3CC[C@@H](C2)[C@@H]13 (stereo partly specified)	/	/	-7	5	-5	/	/	/
CCOC(=O)C1=CCN(S(=O)(=O)c2ccccc2Cl)C1c1cccc(C)c1 (stereo unspecified)	/	/	40*	/	1	25	0	8
CCC(=O)c1ccc(OCC(=O)OCC(=O)N(CCC#N)c2ccc3c(c2)OCCO3)cc1	-3	12	-6	-1	2	/	/	/
O=C1C=C(c2ccc3[nH]ccc3c2)C[C@@H](c2ccc(Cl)cc2)C1	1	-1	64*	20	3	34	0	4
SMILES	APJ antagonist	APJ agonist	EBI2 antag	CCR6 antag	CXCR6 inh	EBI2 antag conf	EBI2 ag	bGal counter
CCCNC(=S)NNC(=O)c1cc(-c2cccnc2)nc2ccccc12	-2	-10	10	14	14	/	/	/
COc1ccccc1N1CCN(C(=O)c2oc3ccc(Br)cc3c2C)CC1	-2	-2	75*	-4	-7	45	2	0
Fc1ccc2c(c1)/C(=N/Nc1ccccn1)CCS2	15	-2	3	2	4	/	/	/
COc1cc(-c2nc3ccc(C)cn3c2NCc2ccccc2)ccc1-c1cccc(Cl)c1	20	-3	80*	14	8	66*	1	-5
CCN(CC)C(=O)C1CCN(C(=O)c2oc3ccc(C)cc3c2C)CC1	9	6	80*	1	-2	57*	3	6
CCCOc1ccccc1OCC(=O)Nc1cccc(S(=O)(=O)NC2=NCCC2)c1	-31	-4	4	17	-4	/	/	/
CC(C)(C)c1ccc(C(=O)NCc2ccc(Cl)cc2)cc1	-4	-1	53*	5	2	34	1	6
CCOC(=O)N1CCN(C(=O)C[C@@H]2C[C@@]3(C(=O)OCC)CCC=C3N(Cc3cccc4ccccc34)C2=O)CC1	/	/	-1	/	4	/	/	/
OC(COCc1ccccc1)CN1CCN(Cc2ccc3c(c2)OCO3)CC1 (stereo unspecified)	4	-3	-4	8	-2	/	/	/
COc1ccc(C(=O)N2CCN(c3nc(C4CC4)nc4sc(C)c(C)c34)CC2)cc1	-1	-2	49*	9	6	19	0	1
O=C(/C=C/c1cccc([N+](=O)[O-])c1)N1CCN(Cc2ccc3c(c2)OCO3)CC1	6	3	50*	0	-11	31	1	0
COc1ccc(/C=C/C(=O)N2CCC(c3ccccc3)C2)cc1 (stereo unspecified)	-9	-2	70*	8	1	55*	0	-13
CO[C@H]1CN(C)C(=O)c2ccc(NS(=O)(=O)c3ccccc3F)cc2OC[C@H](C)NC[C@@H]1C	/	/	-5	/	/	/	/	/
O=C(c1ccc(-c2ccccc2Cl)s1)N1CCOCC1	17	-2	-11	8	2	/	/	/
CCOC(=O)C1CCN(C(=O)/C=C/c2ccc(OC)cc2)CC1	-5	-1	87*	3	-3	75*	0	-5
COc1ccc(CNc2oc(COc3ccc(Cl)cc3)nc2C#N)cc1	-13	1	42*	22	-3	29	0	1
